Data set [1] deals with T1, Neuropeptide S receptor (Homo sapiens, UniProt Q6W5P4).
T1 sequence (Q6W5P4 whole entry): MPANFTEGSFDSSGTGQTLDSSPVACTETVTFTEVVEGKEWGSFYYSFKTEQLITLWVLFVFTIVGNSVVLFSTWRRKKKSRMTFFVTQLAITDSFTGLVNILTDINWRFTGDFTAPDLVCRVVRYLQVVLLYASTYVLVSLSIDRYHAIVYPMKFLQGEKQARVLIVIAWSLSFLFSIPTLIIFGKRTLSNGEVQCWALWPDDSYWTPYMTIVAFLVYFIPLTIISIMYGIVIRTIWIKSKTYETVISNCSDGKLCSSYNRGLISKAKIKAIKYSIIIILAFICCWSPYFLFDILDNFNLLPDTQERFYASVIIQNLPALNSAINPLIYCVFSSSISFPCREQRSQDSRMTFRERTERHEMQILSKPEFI
In words: Antagonist activity at human recombinant NPS receptor expressed in CHOK1 cells assessed as inhibition of NPS-induced calcium mobilization by FLIPR assay. In kind it is functional, cell-based, CHO-K1. The method in brief: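 Dual-sequence FLIPR Ca2+ mobilization in CHOK1 cells expressing recombinant NPSR, plated 24 h before the run. Fluo4AM dye loaded 1 h at 37 °C, 5% CO2. Cells incubated with titrated compound for 4 min, then an EC80 of human NPS added and read for another 4 min. Inhibition calculated against NPS-stimulated control wells. IC50 from 4-parameter logistic fits, averaged over at least two experiments.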

The target of data set [2] is T2, MDR1 (ABCB1, P-glycoprotein) (Homo sapiens, UniProt P08183). Kind of data set: Permeability of the compound assessed as MDR1-mediated directional transport ratio by cell based assay. Particulars: not told. The method, boiled down: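 MDR1 directional transport ratio, calculated as (B to A)/(A to B). Average of three experiments.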
T2 sequence (P08183 whole entry): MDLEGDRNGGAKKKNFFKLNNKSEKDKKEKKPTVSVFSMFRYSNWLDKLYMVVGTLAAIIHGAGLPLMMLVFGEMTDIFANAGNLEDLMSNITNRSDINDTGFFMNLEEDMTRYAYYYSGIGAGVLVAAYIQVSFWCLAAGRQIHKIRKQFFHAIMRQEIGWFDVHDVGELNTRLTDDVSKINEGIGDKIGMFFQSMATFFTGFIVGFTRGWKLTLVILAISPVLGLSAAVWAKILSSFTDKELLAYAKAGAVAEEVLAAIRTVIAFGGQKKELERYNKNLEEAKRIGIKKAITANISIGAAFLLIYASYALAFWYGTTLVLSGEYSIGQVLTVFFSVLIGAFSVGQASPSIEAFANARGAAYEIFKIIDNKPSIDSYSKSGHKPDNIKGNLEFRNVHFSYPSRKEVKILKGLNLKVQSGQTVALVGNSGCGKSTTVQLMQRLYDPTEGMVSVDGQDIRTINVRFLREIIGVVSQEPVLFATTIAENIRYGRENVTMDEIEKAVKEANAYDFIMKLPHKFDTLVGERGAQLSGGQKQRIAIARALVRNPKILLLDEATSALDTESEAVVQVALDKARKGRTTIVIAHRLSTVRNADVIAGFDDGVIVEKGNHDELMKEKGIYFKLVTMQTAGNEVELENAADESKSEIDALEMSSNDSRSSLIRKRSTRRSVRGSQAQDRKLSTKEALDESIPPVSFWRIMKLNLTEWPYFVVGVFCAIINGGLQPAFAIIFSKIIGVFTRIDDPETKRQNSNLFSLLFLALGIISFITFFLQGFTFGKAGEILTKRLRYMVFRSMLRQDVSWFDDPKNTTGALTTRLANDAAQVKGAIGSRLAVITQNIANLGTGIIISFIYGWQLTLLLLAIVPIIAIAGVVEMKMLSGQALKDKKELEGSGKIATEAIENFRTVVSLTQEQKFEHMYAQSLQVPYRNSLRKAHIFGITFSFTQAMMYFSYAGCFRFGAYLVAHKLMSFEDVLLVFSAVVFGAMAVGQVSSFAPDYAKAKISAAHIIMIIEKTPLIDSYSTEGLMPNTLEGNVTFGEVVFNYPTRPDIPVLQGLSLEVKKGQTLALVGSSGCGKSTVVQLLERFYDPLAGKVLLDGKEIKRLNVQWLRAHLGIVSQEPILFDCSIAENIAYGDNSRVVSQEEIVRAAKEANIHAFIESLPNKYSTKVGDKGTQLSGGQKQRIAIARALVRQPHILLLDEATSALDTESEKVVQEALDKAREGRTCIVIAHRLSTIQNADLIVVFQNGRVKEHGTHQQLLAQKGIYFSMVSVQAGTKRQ
Data set [3] deals with T2, MDR1 (ABCB1, P-glycoprotein). In words: (§1) Permeability of the compound assessed as MDR1-passive permeability by cell based assay. Particulars: not told; read-out: permeability. The method, boiled down:
(§2)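 Passive permeability expressed as Papp in 10^-6 cm/s.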

A short description of data set [4]: Protein binding in human plasma. Particulars: read-out: PPB (converted).
For data set [5], the target named is ATP-dependent translocase ABCB1 (Homo sapiens, UniProt P08183). Described as §1. The method in brief: as §2
Sequence of ATP-dependent translocase ABCB1 (P08183 whole entry): as above
A further data set concerns Plasma. In words: Protein binding in human plasma. In kind it is ADME, cell-free.
Data set [6] in a line: Drug level in rat plasma at 30 mg/kg, ip after 0.5 hrs. In kind it is ADME, organism-based. Also noted: dose 30 mg/kg, route intraperitoneal. The note with it: read-out: Drug uptake. The method in brief: (§3)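 Rats dosed 30 mg/kg ip. Plasma, brain and CSF levels measured at 0.5 h and 2.0 h and reported in nM.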
Data set [7] can be described thus: Drug level in rat brain at 30 mg/kg, ip after 0.5 hrs. In kind it is ADME, organism-based. Also noted: dose 30 mg/kg, route intraperitoneal. Particulars: read-out: Drug uptake. The method in brief: as §3
A short description of data set [8]: Drug level in rat cerebrospinal fluid at 30 mg/kg, ip after 0.5 hrs. In kind it is ADME, organism-based. Also noted: dose 30 mg/kg, route intraperitoneal. Particulars: read-out: Drug uptake. The method in brief:
as §3

A short description of data set [9]: Drug level in rat plasma at 30 mg/kg, ip after 2 hrs. It counts as ADME, organism-based. The note with it: read-out: Drug uptake. Also noted: dose 30 mg/kg, route intraperitoneal. The method in brief: as §3
The nature of data set [10]: Drug level in rat brain at 30 mg/kg, ip after 2 hrs. It counts as ADME, organism-based. More on the design: dose 30 mg/kg, route intraperitoneal. Particulars: read-out: Drug uptake. The method in brief: as §3
The nature of data set [11]: Drug level in rat cerebrospinal fluid at 30 mg/kg, ip after 2 hrs. Also noted: dose 30 mg/kg, route intraperitoneal. It counts as ADME, organism-based. Particulars: read-out: Drug uptake. The method, boiled down:
as §3

Data set [12] has as its target T3, Neuropeptide S receptor (Rattus norvegicus, UniProt P0C0L6).
T3 sequence (P0C0L6 whole entry): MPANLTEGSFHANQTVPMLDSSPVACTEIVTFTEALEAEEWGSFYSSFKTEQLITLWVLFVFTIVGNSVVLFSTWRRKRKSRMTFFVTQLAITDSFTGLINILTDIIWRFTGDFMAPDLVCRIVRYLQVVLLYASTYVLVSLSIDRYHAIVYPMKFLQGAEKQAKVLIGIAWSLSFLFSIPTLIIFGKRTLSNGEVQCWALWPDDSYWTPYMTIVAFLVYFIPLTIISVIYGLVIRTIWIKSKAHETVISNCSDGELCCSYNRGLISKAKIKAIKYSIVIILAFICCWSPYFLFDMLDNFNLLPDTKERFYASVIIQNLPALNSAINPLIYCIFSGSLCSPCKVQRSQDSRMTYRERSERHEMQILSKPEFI
In words: Displacement of [3H]quinolinone from rat NPS receptor.

The test system of data set [13] is Rattus norvegicus. In words: Ex vivo receptor occupancy in ip dosed rat brain anterior olfactory nucleus assessed inhibition of [125I]NPS binding after 30 mins. It counts as functional, organism-based. The method in brief:
(§4)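 Compound given 30 mg/kg ip in 25% HPB cyclodextrin. Brain taken 30 min after dosing (n = 4 rats, 2–3 sections/rat). Tissue sections incubated with 0.5 nM 125I-hNPS for 30 min, with 2 µM unlabeled hNPS defining nonspecific binding. Mean percent occupancy in AON, DEN or SC relative to vehicle was plotted against plasma compound concentration, with IC50 from nonlinear regression.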

Data set [14] has as its system Rattus norvegicus. Kind of data set: Ex vivo receptor occupancy in ip dosed rat brain dorsal endopiriform nucleus assessed inhibition of [125I]NPS binding after 30 mins. It counts as functional, organism-based. The method, boiled down:
as §4

Data set [15] concerns Rattus norvegicus. In words: Ex vivo receptor occupancy in ip dosed rat brain superior coliculus assessed inhibition of [125I]NPS binding after 30 mins. It counts as functional, organism-based. The method in brief:
as §4

In data set [16] the target is T3, Neuropeptide S receptor. Kind of data set: Displacement of [125I]NPS from NPS receptor in rat brain superior coliculus after 30 mins. It counts as tissue-based. The method in brief: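 Rat brain sections from vehicle-treated animals (25% HPB cyclodextrin/75% sterile water, ip), preincubated in vitro with titrated compound. Nonspecific binding from co-incubation with 2 µM unlabeled hNPS. 2–3 sections per concentration. Mean ± SEM.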

Data set [17] concerns Rattus norvegicus. Kind of data set: Ex vivo receptor occupancy of NPS receptor in rat brain anterior olfactory nucleus at 30 mg/kg, ip after 30 mins. It counts as functional, organism-based. More on the design: dose 30 mg/kg. The method in brief:
as §4

For data set [18], the system named is Rattus norvegicus. Kind of data set: Ex vivo receptor occupancy of NPS receptor in rat brain dorsal endopiriform nucleus at 30 mg/kg, ip after 30 mins. It counts as functional, organism-based. Also noted: dose 30 mg/kg. The method in brief:
as §4

Data set [19] concerns Rattus norvegicus. In words: Ex vivo receptor occupancy of NPS receptor in rat brain superior coliculus at 30 mg/kg, ip after 30 mins. It counts as functional, organism-based. Also noted: dose 30 mg/kg. The method, boiled down: as §4

The source made the active and inactive calls. No cut-off for these calls is given here.

Turning to `CN1CCN(C2(CN(Cc3cc4ccccc4n(C)c3=O)C(=O)C3CCCCC3)CCCCC2)CC1`, the concentration for half-maximal inhibition (IC50) at Neuropeptide S receptor [1] is 18 nM. Besides, the efflux ratio in data set [2] is 10.6.

Regarding `CC(CCN1CCCC1)N(Cc1cc2ccccc2n(C)c1=O)C(=O)C1CCCCC1` (configuration not stated), the IC50 at Neuropeptide S receptor [1] came to 1580 nM.

Take `CC(CCN1CCOCC1)N(Cc1cc2ccccc2n(C)c1=O)C(=O)C1CCCCC1` (configuration not stated): the IC50 on Neuropeptide S receptor [1] came out at 725 nM.

In the case of `Cn1c(=O)c(CN(C(=O)C2CCCCC2)C(C)(C)CCN2CCCC2)cc2ccccc21`, the IC50 on Neuropeptide S receptor [1] amounted to 326 nM.

With `Cn1c(=O)c(CN(C(=O)C2CCCCC2)C(C)(C)CCN2CCCCC2)cc2ccccc21`, the IC50 on Neuropeptide S receptor [1] amounted to 31 nM. Further, the efflux ratio in [2] was 36. Further, the Papp in [3] was 25 ×10⁻⁶ cm/s.

For the molecule `Cn1c(=O)c(CN(C(=O)C2CCCCC2)C(C)(C)CCN2CCOCC2)cc2ccccc21`, the IC50 at Neuropeptide S receptor [1] was found to be 144 nM. Besides, the efflux ratio in data set [2] came out at 2. For the same molecule, in data set [3], the Papp worked out at 23 ×10⁻⁶ cm/s.

`CCC(CC)(CCN1CCOCC1)N(Cc1cc2ccccc2n(C)c1=O)C(=O)C1CCCCC1`: at Neuropeptide S receptor [1], the IC50 came to 103 nM.

For the molecule `Cn1c(=O)c(CN(C(=O)C2CCCCC2)C2(CCN3CCOCC3)CCCCC2)cc2ccccc21`, the IC50 at Neuropeptide S receptor [1] worked out at 398 nM.

Take `CCC(C)(CCN1CCCCC1)N(Cc1cc2ccccc2n(C)c1=O)C(=O)C1CCCCC1` (racemic): the IC50 on Neuropeptide S receptor [1] turned out to be 7 nM. Also, the efflux ratio in data set [2] is 43. Moreover, the Papp in data set [3] is 28 ×10⁻⁶ cm/s. In addition, the fraction unbound in data set [4] is 0.11.

With `CCC(C)(CCN1CCC(F)CC1)N(Cc1cc2ccccc2n(C)c1=O)C(=O)C1CCCCC1` (racemic), at Neuropeptide S receptor [1], the IC50 turned out to be 14 nM. Besides, in data set [2], the efflux ratio amounted to 2.6. Moreover, the Papp in data set [3] turned out to be 33 ×10⁻⁶ cm/s.

In the case of `CCC(C)(CCN1CCC(F)(F)CC1)N(Cc1cc2ccccc2n(C)c1=O)C(=O)C1CCCCC1` (racemic), on Neuropeptide S receptor [1], the IC50 amounted to 22 nM. The efflux ratio in data set [2] amounted to 1.1. In data set [3], the Papp stood at 25 ×10⁻⁶ cm/s. In addition, the fraction unbound in data set [4] was 0.03.

On to `CCC(C)(CCN1CCOCC1)N(Cc1cc2ccccc2n(C)c1=O)C(=O)C1CCCCC1` (racemic), for which the IC50 at Neuropeptide S receptor [1] was determined as 23 nM. Further, in data set [3], the Papp amounted to 18 ×10⁻⁶ cm/s.

On to `CCC(C)(CCN1CCOCC1)N(Cc1cc2ccccc2n(C)c1=O)C(=O)C1CCCCC1` (single isomer, unassigned; enantiomer 1) [listing 1 of 2 here], for which the IC50 on Neuropeptide S receptor [1] was 10 nM; with Rattus norvegicus [13] (0.5 h), 570 nM; with Rattus norvegicus [14] (0.5 h), 380 nM; in the data set on Rattus norvegicus [15] (0.5 h), 130 nM; at Neuropeptide S receptor [16], 1.44 nM. Further, the permeability in data set [5] was 36 ×10⁻⁶ cm/s. The molecule further came in with a PPB in the data set with Plasma of 82%. Also, the concentration at 0.5 h in data set [6] amounted to 4.34 µM; in [7], 1690 nM; in data set [8] it was 101 nM. For the same molecule, the concentration at 2 h in [9] is 2300 nM; in data set [10] it was 665 nM; in data set [11], 45 nM. Moreover, a half-maximal response at Neuropeptide S receptor [12] (EC50) required 1.3 nM.

`CCC(C)(CCN1CCOCC1)N(Cc1cc2ccccc2n(C)c1=O)C(=O)C1CCCCC1` (single isomer, unassigned; enantiomer 1) [listing 2 of 2 here]: the result in the data set with Rattus norvegicus [17], with Rattus norvegicus [18] and in the data set with Rattus norvegicus [19] was Active. Further, the Activity result in the data set on Rattus norvegicus [13], with Rattus norvegicus [14] and with Rattus norvegicus [15] was “Dose-dependent effect” in each case.

For the molecule `CCC(C)(CCN1CCOCC1)N(Cc1cc2ccccc2n(C)c1=O)C(=O)C1CCCCC1` (single isomer, unassigned; enantiomer 2), the IC50 on Neuropeptide S receptor [1] was determined as 785 nM.

The values above are taken from ChEMBL document CHEMBL1208679, “Synthesis and evaluation of a new series of Neuropeptide S receptor antagonists” (Bioorg Med Chem Lett, 2010).
